Results from different studies.
Lines come from different studies, so protocols differ.
Target: Casein kinase I isoform alpha-like (CSNK1A1L, Homo sapiens, UniProt Q8N752)
Sequence (Q8N752 1-337, as in one of the studies): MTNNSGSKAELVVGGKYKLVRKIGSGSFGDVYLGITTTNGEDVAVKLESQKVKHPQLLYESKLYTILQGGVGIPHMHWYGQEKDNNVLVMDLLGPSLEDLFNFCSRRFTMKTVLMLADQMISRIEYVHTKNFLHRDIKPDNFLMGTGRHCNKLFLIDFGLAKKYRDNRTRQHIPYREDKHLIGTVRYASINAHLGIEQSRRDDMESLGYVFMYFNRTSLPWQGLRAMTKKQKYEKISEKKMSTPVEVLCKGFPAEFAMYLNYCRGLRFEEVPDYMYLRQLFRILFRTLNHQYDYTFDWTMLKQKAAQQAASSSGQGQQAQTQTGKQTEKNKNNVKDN

C[C@H]1CCN(c2nccc(-c3cnn4ncccc34)n2)C1
remaining binding (binding; 1 µM): 100%

N#Cc1ccc(Nc2ccc3[nH]c(=O)[nH]c3c2)c(Cl)c1
remaining binding (cell-free assay, competition with immobilised ligand; 1 µM): 100%

c1cncc(-c2cccc(Nc3nccc(NC4CCCCC4)n3)c2)c1
remaining binding (binding, competition with immobilised ligand; 10 µM): 92%

CCCOc1ccc([C@@H]2[C@@H](C(=O)O)[C@H](c3ccc4c(c3)OCO4)CN2CC(=O)Nc2c(CC)cccc2CC)cc1
remaining binding (cell-free assay, competition with immobilised ligand; 1 µM): 94%

CN(C)c1nccc(-c2cnn3ncccc23)n1
remaining binding (binding; 1 µM): 98%

Cc1c[nH]c2nccc(Oc3c(F)cc(Nc4cc(Cl)nc(N)n4)cc3F)c12
remaining binding (cell-free assay, competition with immobilised ligand; 0.1 µM): 89%

O=C(Nc1c[nH]nc1C(=O)NC1CCNCC1)c1cc(F)cc(F)c1
remaining binding (binding, competition with immobilised ligand; 1 µM): 84%

N[C@@H]1CCN(c2nccc(-c3cnn4ncccc34)n2)C1
remaining binding (binding; 1 µM): 100%

C[C@@H](c1ccc(-n2cnc3c(N)ncnc32)cc1)N1CCc2nn(C)c(Cc3ccccc3)c2C1=O
remaining binding (binding, competition with immobilised ligand; 0.1 µM): 91%

COc1ccnn2ncc(-c3ccnc(N(C)C)n3)c12
remaining binding (binding; 1 µM): 91%

CC(C)CC(=O)N1CCc2nc(-c3ccc(Br)cc3)nc(N(C)Cc3ccccc3)c2C1
remaining binding (cell-free assay, competition with immobilised ligand; 0.1 µM): 100%

CNC(=O)[C@@H]1CC[C@@H](n2c(-c3ccc4cnccc4c3)nc3ccc(C(=O)NCc4cccc(C(N)=O)c4)cc32)C1
remaining binding (binding, competition with immobilised ligand; 1 µM): 100%

CN(c1nccc(-c2cnn3ncccc23)n1)C1CC1
remaining binding (binding; 1 µM): 100%

Cc1cnc(Nc2ccc(C(=O)N3CCC(N4CCCC4)CC3)cc2)nc1-c1cc2ccccc2s1
remaining binding (binding, competition with immobilised ligand; 1 µM): 100%

CNC(=O)Nc1ccc2c(c1)CC[C@@]21OC(=O)N(CC(=O)N(Cc2ccc(F)cc2)[C@@H](C)C(F)(F)F)C1=O
remaining binding (cell-free assay, competition with immobilised ligand; 1 µM): 88%

O=C(NCCCN1CCOCC1)c1ccc(Nc2ncc(Cl)c(-c3ccc(Cl)s3)n2)cc1
remaining binding (binding, competition with immobilised ligand; 1 µM): 100%

F[C@@H]1CCN(c2nccc(-c3cnn4ncccc34)n2)C1
remaining binding (binding; 1 µM): 100%

CCN1CCN(Cc2ccc(C(=O)Nc3ccc(C)c(Oc4ccc5c(c4)CC(=O)N5)c3)cc2C(F)(F)F)CC1
remaining binding (binding, competition with immobilised ligand; 1 µM): 100%

COc1cnc(Nc2cccc(S(N)(=O)=O)c2)nc1N1CCN(c2ccccc2)C(=O)C1
remaining binding (binding, competition with immobilised ligand; 1 µM): 100%

CNCc1ccccc1-c1csc([C@@H](C)Nc2nc(C)nc3cc(OC)c(OC)cc23)c1
remaining binding (cell-free assay, competition with immobilised ligand; 1 µM): 100%

O=C(c1ccc(Nc2nccc(-c3cc4ccccc4s3)n2)cc1)N1CCC(N2CCCC2)CC1
remaining binding (binding, competition with immobilised ligand; 1 µM): 98%
